From PubChem
Hits are enriched below; roughly 4.1% of the tested compounds scored in any of these assays.
KCNK9 block: KCNK9 potassium channel inhibitors, primary screen, HEK293 cells, thallium flux; Potassium channel subfamily K member 9 (Homo sapiens), Q9NPC2; FluxOR thallium flux fluorescence; active compounds read low; B-score at 10 µM; 310,000 compounds, 1.2% hits; AID 488922, 2010;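 active means ratio B-score over 3 SD below the library mean, with starting fluorescence within 5 SD of its mean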;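 further: negative B-score means less thallium flux so channel inhibition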
Target sequence (Q9NPC2 whole entry, looked up): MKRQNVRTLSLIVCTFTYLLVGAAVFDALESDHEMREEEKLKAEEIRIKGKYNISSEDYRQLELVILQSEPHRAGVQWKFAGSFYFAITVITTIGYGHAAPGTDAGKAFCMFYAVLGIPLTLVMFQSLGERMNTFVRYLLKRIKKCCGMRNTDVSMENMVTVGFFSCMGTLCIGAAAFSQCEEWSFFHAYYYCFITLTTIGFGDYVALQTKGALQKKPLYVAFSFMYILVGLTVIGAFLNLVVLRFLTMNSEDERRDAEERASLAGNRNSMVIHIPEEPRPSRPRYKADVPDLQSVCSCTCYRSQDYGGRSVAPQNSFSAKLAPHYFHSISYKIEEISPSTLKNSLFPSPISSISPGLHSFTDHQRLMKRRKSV
KCC2 mod: KCC2 cotransporter modulators, thallium flux, primary screen, cell-based, HEK293 KCC2, FluoZin-2 fluorescence, MLSMR | Solute carrier family 12 member 5 (Homo sapiens), Q9H2X9 | KCC2 cells, thallium flux FluoZin-2 fluorescence | B-score of Tl+ flux slope (higher = more flux/activation; lower = inhibition) at 10 µM | 190,000 compounds, 2.2% hits | AID 1456, 2008;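 active means thallium flux slope and its plate-corrected score both differing from the plate sample mean at a set confidence after two filtering rounds, in either direction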;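 further: slope of fluorescence scaled to starting intensity during 10 to 20 s after thallium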
KCNK3 inh: human KCNK3 channel inhibitors, primary screen, CHO cells, FluxOR thallium flux, B-score; FluxOR fluorescence; active compounds read low; B-score at 10 µM; Potassium channel subfamily K member 3 (Homo sapiens), O14649; 340,000 compounds, 0.84% hits;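 active means B-score under library mean minus 4 SD, starting fluorescence ratio at most library mean plus 5 SD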;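 further: more negative B-score means stronger inhibition of thallium flux through KCNK3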
KCNQ1 block: inhibitors of human KCNQ1 channel, primary screen, cell-based, thallium flux, high-throughput; 310,000 compounds, 1.3% hits; Potassium voltage-gated channel subfamily KQT member 1 (Homo sapiens), P51787; AID 2642, 2010; CHO-K1 KCNQ1, FluxOR thallium flux fluorescence; active compounds read high; B-score at 10 µM;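 active means compounds whose thallium flux B-score, printed positive for inhibition, exceeds three library SD while starting fluorescence stays within three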;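 further: channel opened by potassium depolarization with thallium stimulus after 20 min compound exposure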
KCNQ1 pot: potentiators or activators of KCNQ1 channel, primary screen, cell-based, thallium flux, high-throughput. 310,000 compounds, 0.35% hits. B-score at 10 µM. Potassium voltage-gated channel subfamily KQT member 1 (Homo sapiens), P51787. CHO-K1 KCNQ1, thallium flux FluxOR fluorescence; active compounds read high. AID 2648, 2010;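 active means fluorescence ratio B-score, a plate-corrected score, at least three library SD, with initial intensity B-score within 5 SD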
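System: CHO-K1 cells stably expressing KCNQ1 / Medium: assay buffer for compound exposure, DMSO matched across wells / Reagent: thallium- and potassium-containing depolarizing buffer / Compound: one concentration, matched DMSO / Incubation: 20 min compound pretreatment at room temperature / Measured by: kinetic FluxOR fluorescence, 10 s baseline plus 110 s post-stimulus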
hERG rescue: hERG rescue from dofetilide block, primary screen, cell-based, CHO-hERG, FluxOR thallium flux, dofetilide IC70; Voltage-gated inwardly rectifying potassium channel KCNH2 (Homo sapiens), Q12809; dofetilide IC70 present; activation (rescue from dofetilide block), less the hit threshold, % at 10 µM; 310,000 compounds, 0.51% hits;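 active means activation above the mean of controls blocked by dofetilide plus 5 SD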;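 further: thallium influx through hERG after potassium depolarization seen as dye fluorescence rise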
Numbers without * were called inactive.

Screening O=c1[nH]c(C2CCCN(S(=O)(=O)c3ccccc3)C2)nc2c1nnn2Cc1ccc(OC(F)(F)F)cc1 (centres undefined) returned KCNK9 block inactive, KCNK3 inh inactive, KCNQ1 block inactive, KCNQ1 pot inactive and hERG rescue -5.
CCOc1ccccc1NC(=O)CSc1cn[nH]n1 was read as KCNK9 block inactive, KCNK3 inh inactive, KCNQ1 block inactive, KCNQ1 pot inactive and hERG rescue -12.
For Cc1ccc(C(=O)Nc2cccc(C(=O)NCc3ccccc3)c2)o1 the results were KCNK9 block inactive, KCC2 mod 0.22, KCNK3 inh inactive, KCNQ1 block inactive, KCNQ1 pot inactive and hERG rescue -10.
Screening Cn1ccnc1SCCNC(=O)CCc1nnc(CCc2ccccc2)o1 returned KCNK9 block inactive, KCC2 mod 0.43, KCNK3 inh inactive, KCNQ1 block inactive, KCNQ1 pot inactive and hERG rescue -9.
For CN(C)C(=O)CN1CCN(C(=O)CCl)CC1 the results were KCNK9 block inactive, KCC2 mod 1.3, KCNK3 inh inactive, KCNQ1 block inactive, KCNQ1 pot inactive and hERG rescue 5.1*.
Screening Cc1nonc1NC(=O)CSc1nc(C23CC4CC(CC(C4)C2)C3)nc2ccccc12 returned KCNK9 block inactive, KCC2 mod 0.64, KCNK3 inh inactive, KCNQ1 block inactive, KCNQ1 pot inactive and hERG rescue -7.
For Cc1cc(C)cc(N(C(=O)c2ccco2)C(C(=O)NC2CCCC2)c2ccncc2)c1 (centres undefined) the results were KCNK9 block inactive, KCNK3 inh inactive, KCNQ1 block inactive, KCNQ1 pot inactive and hERG rescue -9.
`CSc1nnc(-c2cc(-c3ccc(C)cc3)nc3ccccc23)o1` gave KCNK9 block -7.4*, KCC2 mod 0.024, KCNK3 inh inactive, KCNQ1 block inactive, KCNQ1 pot inactive and hERG rescue -14.
`CN(Cc1ccccc1F)c1nc(-c2cccs2)nc2ccccc12` gave KCNK9 block -8*, KCC2 mod 0.36, KCNK3 inh inactive, KCNQ1 block 6*, KCNQ1 pot inactive and hERG rescue -18.
S=c1[nH]nc(-c2ccccn2)n1/N=C/c1ccc(Br)s1 was read as KCNK9 block inactive, KCC2 mod 26*, KCNK3 inh inactive, KCNQ1 block inactive, KCNQ1 pot inactive and hERG rescue -9.
Screening CC(=Nc1ccccc1)C1=C(O)C(CC(C)C)NC1=O (centres undefined) returned KCNK3 inh inactive.
`Cc1ccc(NC(=O)CN(C)C(=O)Cc2ccccc2F)cc1` gave KCNK9 block inactive, KCNK3 inh inactive, KCNQ1 block inactive, KCNQ1 pot inactive and hERG rescue -7.
CCOC(=O)/C(=C\c1cccnc1)C(=O)c1cc(C(C)=O)c(Nc2ccccc2)s1 was read as KCNK9 block inactive, KCC2 mod -0.43, KCNK3 inh inactive, KCNQ1 block inactive, KCNQ1 pot 36* and hERG rescue -9.
NC(=O)c1cccc(N=Cc2cc(Cl)cc(Cl)c2O)c1 was read as KCNK9 block inactive, KCC2 mod -0.66, KCNK3 inh inactive, KCNQ1 block inactive, KCNQ1 pot 10* and hERG rescue 6.5*.
For CCOC(=O)c1c(NC(=S)NCC2CCCO2)sc(C)c1C (centres undefined) the results were KCNK9 block inactive, KCC2 mod 25*, KCNK3 inh inactive, KCNQ1 block inactive, KCNQ1 pot inactive and hERG rescue -2.
For CN(C)CCCC(C)(O)C(Cc1ccccc1)c1ccccc1 (centres undefined) the results were KCNK9 block inactive, KCNK3 inh inactive, KCNQ1 block inactive, KCNQ1 pot inactive and hERG rescue -4.
`CC1CC(=O)NC(=O)N1Cc1ccccc1` (centres undefined) gave KCNK3 inh inactive.
